Converted amounts (≈) assume the structure as drawn. Each block holds one molecule with its values, some of them ahead of it.
Key:
[1] = tested on: Staphylococcus aureus; assay: Antibacterial activity against Staphylococcus aureus ATCC 6538 after 24 hrs by microdilution method; assay type: functional; details: ATCC 6538, 24 h
In short: (§1)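 Broth microdilution in 96-well plates. Bacterial suspensions were adjusted in sterile saline to 1.0 × 10⁵ CFU/ml, prepared daily and kept at 4 °C. Compound was added to LB broth with 1.0 × 10⁴ CFU per well and shaken at 160 rpm for 24 h at […] (so in the source). MIC is the lowest concentration with no visible growth under a binocular microscope. OD655 was also read. Duplicate, repeated three times.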

[2] = tested on: Bacillus cereus; assay: Antibacterial activity against clinical isolate of Bacillus cereus after 24 hrs by microdilution method; assay type: functional; in short: as §1
[3] = tested on: Micrococcus flavus; assay: Antibacterial activity against Micrococcus flavus ATCC 10240 after 24 hrs by microdilution method; assay type: functional; details: ATCC 10240, 24 h; in short: as §1
[4] = tested on: Listeria monocytogenes; assay: Antibacterial activity against Listeria monocytogenes NCTC 7973 after 24 hrs by microdilution method; assay type: functional; details: NCTC 7973, 24 h; in short: as §1
[5] = tested on: Pseudomonas aeruginosa; assay: Antibacterial activity against Pseudomonas aeruginosa ATCC 27853 after 24 hrs by microdilution method; assay type: functional; details: ATCC 27853, 24 h; in short: as §1
[6] = tested on: Salmonella typhimurium; assay: Antibacterial activity against Salmonella Typhimurium ATCC 13311 after 24 hrs by microdilution method; assay type: functional, Salmonella enterica subsp. enterica serovar Typhimurium; details: Salmonella enterica, ATCC 13311, 24 h; in short: as §1
[7] = tested on: Escherichia coli; assay: Antibacterial activity against Escherichia coli ATCC 35210 after 24 hrs by microdilution method; assay type: functional; details: ATCC 35210, 24 h; in short: as §1
[8] = tested on: Enterococcus faecalis; assay: Antibacterial activity against Enterococcus faecalis isolated from human after 24 hrs by microdilution method; assay type: functional; in short: as §1
[9] = tested on: Staphylococcus aureus; assay: Antibacterial activity against Staphylococcus aureus ATCC 6538 incubated for 24 hrs followed by serial sub-cultivation for 24 hrs by microdilution method; assay type: functional; details: ATCC 6538, 24 h
In short: (§2)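 MBC: after the 24 h LB broth microdilution (1.0 × 10⁴ CFU per well, 160 rpm), wells were serially sub-cultured into fresh broth plates and incubated a further 24 h. MBC is the lowest concentration with no visible growth, taken as 99.5% killing of the original inoculum. Duplicate, repeated three times.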

[10] = tested on: Bacillus cereus; assay: Antibacterial activity against clinical isolate of Bacillus cereus incubated for 24 hrs followed by serial sub-cultivation for 24 hrs by microdilution; assay type: functional; in short: as §2
[11] = tested on: Micrococcus flavus; assay: Antibacterial activity against Micrococcus flavus ATCC 10240 incubated for 24 hrs followed by serial sub-cultivation for 24 hrs by microdilution; assay type: functional; details: ATCC 10240, 24 h; in short: as §2
[12] = tested on: Listeria monocytogenes; assay: Antibacterial activity against Listeria monocytogenes NCTC 7973 incubated for 24 hrs followed by serial sub-cultivation for 24 hrs by microdilution; assay type: functional; details: NCTC 7973, 24 h; in short: as §2
[13] = tested on: Pseudomonas aeruginosa; assay: Antibacterial activity against Pseudomonas aeruginosa ATCC 27853 incubated for 24 hrs followed by serial sub-cultivation for 24 hrs by microdilution; assay type: functional; details: ATCC 27853, 24 h; in short: as §2
[14] = tested on: Salmonella typhimurium; assay: Antibacterial activity against Salmonella Typhimurium ATCC 13311 incubated for 24 hrs followed by serial sub-cultivation for 24 hrs by microdilution; assay type: functional, Salmonella enterica subsp. enterica serovar Typhimurium; details: Salmonella enterica, ATCC 13311, 24 h; in short: as §2
[15] = tested on: Escherichia coli; assay: Antibacterial activity against Escherichia coli ATCC 35210 incubated for 24 hrs followed by serial sub-cultivation for 24 hrs by microdilution; assay type: functional; details: ATCC 35210, 24 h; in short: as §2
[16] = tested on: Enterococcus faecalis; assay: Antibacterial activity against Enterococcus faecalis isolated from human incubated for 24 hrs followed by serial sub-cultivation for 24 hrs by microdilution; assay type: functional; in short: as §2
[17] = tested on: Aspergillus ochraceus; assay: Antifungal activity against Aspergillus ochraceus ATCC 12066 after 72 hrs by serial dilution technique; assay type: functional; details: ATCC 12066, 72 h
In short: (§3)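 Modified microdilution in 96-well plates. Fungi were kept on malt agar at 4 °C. Spores were washed off in sterile 0.85% saline with 0.1% Tween 80. Compounds were dissolved at 1 mg/ml in 5% DMSO with 0.1% Tween 80 and added to malt broth with inoculum. Plates were shaken at 160 rpm for 72 h at 28 °C. Duplicate, repeated three times.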

[18] = tested on: Aspergillus niger; assay: Antifungal activity against Aspergillus niger ATCC 6275 after 72 hrs by serial dilution technique; assay type: functional; details: ATCC 6275, 72 h; in short: as §3
[19] = tested on: Aspergillus flavus; assay: Antifungal activity against Aspergillus flavus ATCC 9643 after 72 hrs by serial dilution technique; assay type: functional; details: ATCC 9643, 72 h; in short: as §3
[20] = tested on: Talaromyces funiculosus; assay: Antifungal activity against Penicillium funiculosum ATCC 36839 after 72 hrs by serial dilution technique; assay type: functional; details: ATCC 36839, 72 h; in short: as §3
[21] = tested on: Penicillium ochrochloron; assay: Antifungal activity against Penicillium ochrochloron ATCC 9112 after 72 hrs by serial dilution technique; assay type: functional; details: ATCC 9112, 72 h; in short: as §3
[22] = tested on: Trichoderma viride; assay: Antifungal activity against Trichoderma viride IAM 5061 after 72 hrs by serial dilution technique; assay type: functional; details: IAM 5061, 72 h; in short: as §3
[23] = tested on: Candida albicans; assay: Antifungal activity against Candida albicans isolated from human after 72 hrs by serial dilution technique; assay type: functional; in short: as §3
[24] = tested on: Aspergillus ochraceus; assay: Antifungal activity against Aspergillus ochraceus ATCC 12066 incubated for 72 hrs followed by serial sub-cultivation for 72 hrs by serial dilution technique; assay type: functional; details: ATCC 12066, 72 h
In short: (§4)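 MFC: material from 72 h malt broth microdilution wells was serially sub-cultured into fresh broth plates and incubated a further 72 h at 28 °C. Fungicidal concentration is taken from growth after sub-culture. Duplicate, repeated three times.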

[25] = tested on: Aspergillus fumigatus; assay: Antifungal activity against Aspergillus fumigatus isolated from human incubated for 72 hrs followed by serial sub-cultivation for 72 hrs by serial dilution technique; assay type: functional; in short: as §4
[26] = tested on: Aspergillus niger; assay: Antifungal activity against Aspergillus niger ATCC 6275 incubated for 72 hrs followed by serial sub-cultivation for 72 hrs by serial dilution technique; assay type: functional; details: ATCC 6275, 72 h; in short: as §4
[27] = tested on: Aspergillus flavus; assay: Antifungal activity against Aspergillus flavus ATCC 9643 incubated for 72 hrs followed by serial sub-cultivation for 72 hrs by serial dilution technique; assay type: functional; details: ATCC 9643, 72 h; in short: as §4
[28] = tested on: Talaromyces funiculosus; assay: Antifungal activity against Penicillium funiculosum ATCC 36839 incubated for 72 hrs followed by serial sub-cultivation for 72 hrs by serial dilution technique; assay type: functional; details: ATCC 36839, 72 h; in short: as §4
[29] = tested on: Penicillium ochrochloron; assay: Antifungal activity against Penicillium ochrochloron ATCC 9112 incubated for 72 hrs followed by serial sub-cultivation for 72 hrs by serial dilution technique; assay type: functional; details: ATCC 9112, 72 h; in short: as §4
[30] = tested on: Trichoderma viride; assay: Antifungal activity against Trichoderma viride IAM 5061 incubated for 72 hrs followed by serial sub-cultivation for 72 hrs by serial dilution technique; assay type: functional; details: IAM 5061, 72 h; in short: as §4
[31] = tested on: Candida albicans; assay: Antifungal activity against Candida albicans isolated from human incubated for 72 hrs followed by serial sub-cultivation for 72 hrs by serial dilution technique; assay type: functional; in short: as §4
[32] = tested on: Pseudomonas aeruginosa; assay: Ratio of ampicillin MIC to compound MIC for Pseudomonas aeruginosa ATCC 27853; assay type: functional
[33] = tested on: Aspergillus ochraceus; assay: Ratio of bifonazole to compound for Aspergillus ochraceus ATCC 12066; assay type: functional
[34] = tested on: Aspergillus niger; assay: Ratio of bifonazole to compound for Aspergillus niger ATCC 6275; assay type: functional
[35] = tested on: Talaromyces funiculosus; assay: Ratio of bifonazole to compound for Penicillium funiculosum ATCC 36839; assay type: functional
[36] = tested on: Penicillium ochrochloron; assay: Ratio of bifonazole to compound for Penicillium ochrochloron ATCC 9112; assay type: functional
[37] = tested on: Trichoderma viride; assay: Ratio of bifonazole to compound for Trichoderma viride IAM 5061; assay type: functional
[38] = tested on: Candida albicans; assay: Ratio of bifonazole to compound for Candida albicans isolated from human; assay type: functional
[39] = tested on: Aspergillus ochraceus; assay: Ratio of ketoconazole to compound for Aspergillus ochraceus ATCC 12066; assay type: functional
[40] = tested on: Aspergillus fumigatus; assay: Ratio of ketoconazole to compound for Aspergillus fumigatus isolated from human; assay type: functional
[41] = tested on: Penicillium ochrochloron; assay: Ratio of ketoconazole to compound for Penicillium ochrochloron ATCC 9112; assay type: functional
[42] = tested on: Candida albicans; assay: Ratio of ketoconazole to compound for Candida albicans isolated from human; assay type: functional
[43] = tested on: Aspergillus ochraceus; assay: Antifungal activity against Aspergillus ochraceus after 72 hrs by serial dilution technique

MIC [1]: 68.9 µM (≈ 20 µg/mL) | MIC [2]: 51.7 µM (≈ 15 µg/mL) | MIC [3]: 34.5 µM (≈ 10 µg/mL) | MIC [4]: 86.2 µM (≈ 25 µg/mL) | MIC [5]: 68.9 µM (≈ 20 µg/mL) | MIC [6]: 51.7 µM (≈ 15 µg/mL) | MIC [7]: 68.9 µM (≈ 20 µg/mL) | MIC [8]: 51.7 µM (≈ 15 µg/mL) | MIC [17]: 68.9 µM (≈ 20 µg/mL) | MIC [18]: 34.5 µM (≈ 10 µg/mL) | MIC [19]: 68.9 µM (≈ 20 µg/mL) | MIC [20]: 34.5 µM (≈ 10 µg/mL) | MIC [21]: 34.5 µM (≈ 10 µg/mL) | MIC [22]: 34.5 µM (≈ 10 µg/mL) | MIC [23]: 34.5 µM (≈ 10 µg/mL) | MIC [43]: 34.5 µM (≈ 10 µg/mL)
SMILES: CCNc1nc(C)c(C(=O)/C=C/c2cccc(F)c2)s1
MBC [9]: 103 µM (≈ 30 µg/mL) | MBC [10]: 68.9 µM (≈ 20 µg/mL) | MBC [11]: 86.2 µM (≈ 25 µg/mL) | MBC [12]: 86.2 µM (≈ 25 µg/mL) | MBC [13]: 68.9 µM (≈ 20 µg/mL) | MBC [14]: 51.7 µM (≈ 15 µg/mL) | MBC [15]: 86.2 µM (≈ 25 µg/mL) | MBC [16]: 68.9 µM (≈ 20 µg/mL) | MFC [24]: 86.2 µM (≈ 25 µg/mL) | MFC [25]: 68.9 µM (≈ 20 µg/mL) | MFC [26]: 68.9 µM (≈ 20 µg/mL) | MFC [27]: 86.2 µM (≈ 25 µg/mL) | MFC [28]: 68.9 µM (≈ 20 µg/mL) | MFC [29]: 68.9 µM (≈ 20 µg/mL) | MFC [30]: 68.9 µM (≈ 20 µg/mL) | MFC [31]: 68.9 µM (≈ 20 µg/mL) | Ratio [32]: 10 | Ratio [33]: 10 | Ratio [34]: 10 | Ratio [35]: 10 | Ratio [36]: 10 | Ratio [37]: 10 | Ratio [38]: 10 | Ratio [39]: 10 | Ratio [40]: 10 | Ratio [41]: 10 | Ratio [42]: 10

MIC [1]: 61.2 µM (≈ 20 µg/mL) | MIC [2]: 45.9 µM (≈ 15 µg/mL) | MIC [3]: 30.6 µM (≈ 10 µg/mL) | MIC [4]: 91.7 µM (≈ 30 µg/mL) | MIC [5]: 61.2 µM (≈ 20 µg/mL) | MIC [6]: 61.2 µM (≈ 20 µg/mL) | MIC [7]: 45.9 µM (≈ 15 µg/mL) | MIC [8]: 76.5 µM (≈ 25 µg/mL) | MIC [17]: 30.6 µM (≈ 10 µg/mL) | MIC [18]: 30.6 µM (≈ 10 µg/mL) | MIC [19]: 30.6 µM (≈ 10 µg/mL) | MIC [20]: 30.6 µM (≈ 10 µg/mL) | MIC [21]: 30.6 µM (≈ 10 µg/mL) | MIC [22]: 30.6 µM (≈ 10 µg/mL) | MIC [23]: 45.9 µM (≈ 15 µg/mL) | MIC [43]: 30.6 µM (≈ 10 µg/mL)
SMILES: CNc1nc(C)c(C(=O)/C=C/c2cccc(Cl)c2Cl)s1
MBC [9]: 91.7 µM (≈ 30 µg/mL) | MBC [10]: 61.2 µM (≈ 20 µg/mL) | MBC [11]: 91.7 µM (≈ 30 µg/mL) | MBC [12]: 91.7 µM (≈ 30 µg/mL) | MBC [13]: 91.7 µM (≈ 30 µg/mL) | MBC [14]: 76.5 µM (≈ 25 µg/mL) | MBC [15]: 61.2 µM (≈ 20 µg/mL) | MBC [16]: 76.5 µM (≈ 25 µg/mL) | MFC [24]: 61.2 µM (≈ 20 µg/mL) | MFC [25]: 61.2 µM (≈ 20 µg/mL) | MFC [26]: 61.2 µM (≈ 20 µg/mL) | MFC [27]: 76.5 µM (≈ 25 µg/mL) | MFC [28]: 61.2 µM (≈ 20 µg/mL) | MFC [29]: 61.2 µM (≈ 20 µg/mL) | MFC [30]: 61.2 µM (≈ 20 µg/mL) | MFC [31]: 61.2 µM (≈ 20 µg/mL) | Ratio [32]: 10 | Ratio [33]: 10 | Ratio [34]: 10 | Ratio [35]: 10 | Ratio [36]: 10 | Ratio [37]: 10 | Ratio [38]: 10 | Ratio [39]: 10 | Ratio [40]: 10 | Ratio [41]: 10 | Ratio [42]: 10

— ChEMBL document CHEMBL1926569, “Novel (E)-1-(4-methyl-2-(alkylamino)thiazol-5-yl)-3-arylprop-2-en-1-ones as potent antimicrobial agents” (2011)
